Measurements taken from ChEMBL document CHEMBL4513216, “Probing the Open Global Health Chemical Diversity Library for Multistage-Active Starting Points for Next-Generation Antimalarials” (ACS Infect Dis, 2020).

Experiment: Toxicity liver stage against HepG2, at 10uM
Format: cell-based
Design: test concentration 10 uM, cell line HepG2-A16-CD81EGFP
Settings: human, HepG2-A16-CD81EGFP cells; read-out: INHIBITION
In short: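 Uninfected HepG2-A16-CD81EGFP cells, 3 × 10^3 per well, 1536-well, plated on prespotted compound at 10 μM final, parasite-free screening media added to match infected plates; puromycin 10 μM positive, DMSO 0.5% negative; run in parallel with 48 h PbLuc assay at 37 °C, 5% CO2; viability by CellTiter-Glo luminescence, normalized to controls.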

SMILES | cytotoxicity at 10 µM
O=S1(=O)N(c2ccccc2)C[C@H](O)[C@]12CCNC2 | 0.827%
CCc1nc(CC(=O)N2CCn3c(C)nnc3C2)cs1 | -9.57%
Cc1nncn1CCN1C(=O)CC2(CCCC2)CC1=O | -0.745%
CC(CNCc1ccc(Cl)c(Cl)c1)Oc1ccccn1 (configuration not stated) | -0.291%
COCCCNc1cc(C)nn2cnnc12 | 6%
CCC1(CC)Cc2ccccc2-c2nc(NCCO)[nH]c(=O)c21 | -7.17%
O=S(=O)(Nc1ccc(N2CCOCC2)cc1)c1cccc(F)c1 | 12%
Cc1nnc(NCCn2nc(C)c(Cl)c2C)o1 | 1.91%
COc1ccc(C2CC(=O)Nc3c2nc2n3CCCC2)cc1O (configuration not stated) | -2.53%
CCOCCC(=O)N1C[C@@H]2CC[C@H]1CN(Cc1ccncc1)C2 | -11.1%
Cc1nc(COc2ccc(CNCC3CN(C)CCO3)cc2)cs1 (configuration not stated) | -13.1%
CN(Cc1ccco1)Cc1ccccc1CNC(=O)c1c[nH]nn1 | -2.89%
CCn1c(CC2CCN(C(=O)C3CC(C(C)C)=NO3)CC2)nn(C)c1=O (configuration not stated) | 3.72%
Cc1ccc(CN2CCc3c(nc4cc(C5CC5)nn4c3O)C2)s1 | -3.69%
CCCc1nc(C)cc(N2CCC3(CCC(=O)N(CCCO)C3)CC2)n1 | -5.81%
CC(C)c1nnc2n1CCN(C(C)c1nnc(-c3cccs3)o1)C2 (configuration not stated) | 7.8%
Cc1cc(C(=O)N2CCCN(Cc3nccn3C)CC2)no1 | 0.47%
COc1ccc(C(=O)N(Cc2cnn(C)c2)C(C)C)cc1Br | -9.02%
CC(NC(=O)NCc1ccccc1)(C(=O)O)c1ccco1 (configuration not stated) | -3.37%
O=C(Cc1ccccn1)N1CCC2(CC1)CC(Oc1ccccn1)CO2 (configuration not stated) | -0.0273%
Cc1cn2c(n1)CCC(NC(=O)CCC(F)(F)F)C2 (configuration not stated) | -9.12%
Cc1nnc(SCCC(=O)N(C)Cc2ccc(F)cc2F)[nH]1 | 5.21%
CCN(CC)c1ccc(NS(=O)(=O)c2cnn(C(C)C)c2)cn1 | 5.02%

SMILES | cytotoxicity at 10 µM
Cc1cc(-c2cccc(C(=O)O)c2)nc(C2CCN(C(C)C)CC2)n1 | -0.723%
O=S(=O)(CCNCCn1cccn1)c1ccccc1 | 11.5%
COCCCN1CC2(CCCCN2C(=O)COC)CC1=O (configuration not stated) | 2.5%
COCCN1CCCn2cnc(CN(C)C(C)C)c2C1 | 6.53%
Cc1cc(C(=O)N2CCCC2)ccc1NCCOCC(F)(F)F | 0.608%
c1cn(-c2cnc(C3CCCNC3)cn2)cn1 (configuration not stated) | -25.2%
Cc1ccoc1C(=O)N1Cc2c(CN3CCCCC3)nn(C)c2C1 | -1.16%
CSC(C)(C)CNC(=O)NC1CCN(CC2CC2)C1 (configuration not stated) | 0.811%
CCc1nnc2n1CCN(CCC(=O)Nc1sccc1C#N)C2 | -23%
O=c1cnc2ccccc2n1CCCn1ccnc1 | -3.85%
COc1ccc([C@@H]2CN(c3cc(OC)nc(N)n3)C[C@H]2N(C)C)cc1 | 15%
O=C1N(Cc2cccc(F)c2F)CCCC1(O)CNCC1CCCCC1 (configuration not stated) | -1.29%
Cc1n[nH]c(C)c1CCNC(=O)C1CCCN(CC(N)=O)C1 (configuration not stated) | -0.653%
CCc1nnc2n1CCN(C(=O)CCOc1cc(C)ccc1C)C2 | -11.3%
Cc1nc(S(=O)(=O)N2CCSC3(CCCCC3)C2)cn1C | -9.2%
CN(CC(=O)N1CCC(Oc2ccccc2)CC1)c1cnccn1 | 2.12%
CCn1cc(S(=O)(=O)Nc2nc3c(s2)CCCC3)cn1 | 6.33%
c1cc(CN2CCC(CCn3cccn3)CC2)cc(Cn2cccn2)c1 | -1.58%
Cc1cccc(S(=O)(=O)NCC(C)(C)CC(C)O)c1C#N (configuration not stated) | -1.37%
Cc1ccc(-c2nc(CN3CCOC(CN(C)C)C3)co2)cc1 (configuration not stated) | -4.23%
O=C(NC1CC1)[C@H]1C[C@H]2OCC[C@H]2N(CC2CCOCC2)C1 | 2.98%
Cc1cc(NC(=O)CNC(C)(C)c2ccc3c(c2)OCCO3)no1 | -7.1%
COCC(=O)N1CCCC2(COCCN(CCN(C)C)C2)C1 (configuration not stated) | 8.76%

SMILES | cytotoxicity at 10 µM
O=C1CCCN1Cc1noc(-c2ccc(Cl)cc2)n1 | 5.56%
Cc1nccn1-c1ccc(CNC(=O)c2ccc[nH]2)cn1 | -14.2%
CC(C)Cc1cc(CC2(NCc3ccccc3Cl)COC2)no1 | -7.55%
O=C(c1cccnc1)N1CCCC(c2ncncc2-c2ccncc2)C1 (configuration not stated) | -23.4%
O=C(c1ccccn1)N1CC[C@H]2C(=O)N(c3ccsc3)CCO[C@H]2C1 | 11.6%
Nc1nc(NCCO)cc(N2CCc3c([nH]c4ccccc34)C2)n1 | 11.9%
CCn1cc(-n2cc3nc(N4CCN(C)CC4)[nH]cc-3c2=O)cn1 | 1.54%
CC[C@@H]1N(CC2CC2)CCC[C@]12CCC(=O)N2CCOC | -5.15%
CC(=O)Nc1ccc(CNCc2cccnc2N(C)C)cc1 | -7.49%
CCN(CC1CCCO1)C(=O)Nc1cc(C(N)=O)ccc1OC (configuration not stated) | -7.33%
COCCC1COC2(CCN(C(=O)c3cccnc3)CC2)C1 (configuration not stated) | -72.4%
CCOC1CCCN(C(=O)Nc2cnn(CC(F)F)c2)C1 (configuration not stated) | -1.84%
CC(C)c1cc(N2CCC(N(C)C)C2)n2nccc2n1 (configuration not stated) | -0.869%
Cc1ccc(CNc2cc(C(=O)N3CCOCC3)nc(C)n2)cc1 | -1.61%
CC(C)OCc1nn(C)c2c1CN(Cc1cccs1)CC2 | -99.5%
Cc1ccsc1CN1CCC2(CC1)CC(OCc1cccnc1)CO2 (configuration not stated) | 3.45%
O=C(NC1CCN(Cc2cccc3c2OCCO3)CC1)c1cccs1 | -4.71%
NC(=O)CN1C[C@@H](c2ccccc2F)[C@@]2(CCCCC(=O)N2)C1 | 7.04%
COc1cc(C(=O)N(Cc2cnn(C)c2)C(C)C)ccc1OCC(N)=O | -5.45%
O=C1CN(Cc2nnc(-c3ccccc3Br)o2)CCN1 | 9.35%
Cc1nc(=O)c2ccccc2n1C1=CCN(CC(=O)NC(C)C)CC1 | -7.99%
O=C(NCCc1ccccc1)N1CCC(C2OCCO2)CC1 | -46.5%
O=C([C@@H]1CCO[C@@H]2CCN(CC3CC3)C[C@H]21)N1CCCC1 | -103%

SMILES | cytotoxicity at 10 µM
Cc1nc(C2CCCN2C(=O)CCn2cncn2)no1 (configuration not stated) | -17.8%
CSC1(CNC(=O)c2ccn(-c3ccccc3F)n2)CCOCC1 | 0.243%
CCCN1CCN(C(=O)c2cncnc2C)[C@H]2CS(=O)(=O)C[C@H]21 | 0.145%
CC(NC(=O)N(C)Cc1cccc(OC(F)F)c1)c1nncn1C (configuration not stated) | -2.69%
O=C(c1ccon1)N1CCN(c2ccncc2Cl)CC1 | 2.22%
Cc1noc(C)c1CN(C)Cc1csc(-c2ncccn2)n1 | 16.5%
CNC(=O)c1cc(NC(=O)NCC2CCS(=O)(=O)C2)ccc1OC (configuration not stated) | 9.57%
COC(=O)c1cccc(S(=O)(=O)NC(=O)COC2CCCCC2)c1 | -10.1%
O=C1CC(c2cccnc2)c2c(sc3c2CCCC3)N1 (configuration not stated) | 8.75%
Cc1cc(C(=O)N2CC[C@@]3(C[C@@H](NS(C)(=O)=O)CCO3)C2)no1 | -61.1%
COc1c(CNC2CCc3cc(F)ccc32)c(C)nn1C (configuration not stated) | -8.11%
O=C(NC[C@H]1OC[C@@H](NC2CCC(F)(F)CC2)[C@@H]1O)c1ccccc1 | -4.1%
Cc1nc(C)n(CC2CCCCN2c2ncnc3ccsc23)n1 (configuration not stated) | -2.04%
COc1cc(F)ccc1N(C)Cc1ccccn1 | -1.84%
CCc1c(C)nn(CCNC(=O)c2cnn[nH]2)c1C | -5.28%
Cc1cc(NC(=O)N2CCC[C@@H]2CO)nn1-c1ccccc1Cl | -1.29%
Cc1cc2ccccc2n1CC(=O)Nc1ccnn1CC1CCOC1 (configuration not stated) | 7.77%
CCc1nccc(CN2CCC(CNC(=O)Nc3ccccc3)C2)n1 (configuration not stated) | 9.99%
CC(C)=CCN1CCC(c2nccn2Cc2cscn2)CC1 | -13%
CN1Cc2cc(F)ccc2N(CC(C)(C)O)CCC1=O | -2.02%
CCOc1ncccc1CNC(=O)CN1CCCCCC1=O | 2.92%
CCC(NC(=O)c1cnc(N(C)C)nc1C)c1ccncc1 (configuration not stated) | -2.9%
c1cc(-c2nnc3sc(CCN4CCCC4)nn23)ccn1 | -4.31%

SMILES | cytotoxicity at 10 µM
COc1cc2ccccc2cc1C(=O)N1CCCC(c2nncn2C)C1 (configuration not stated) | -6.9%
CCOc1ccnc(N2CCN(C(=O)c3ccoc3)CC2)n1 | -6.1%
Cc1cc(C(N)=O)nc(C2(C)CCCN2Cc2cnn(C)c2C)n1 (configuration not stated) | -20.6%
CCC[C@@H]1CN(C(=O)c2cc(-c3cccs3)n(C)n2)C[C@H]1NS(C)(=O)=O | -1.63%
O=C1CC(c2cccnc2)C2(CCN(S(=O)(=O)C3CC3)CC2)N1 (configuration not stated) | -2.29%
CCn1cc(CN2CCC(O)(Cn3nc(C)ccc3=O)CC2)cn1 | -22.3%
CCN1C[C@@H]2CN(c3cc(OC)ncn3)CCC[C@]2(C(=O)O)C1 | -2.58%
O=C1CC2(CCN(C(=O)c3ccncc3)CC2)Oc2c(Cl)cc(Cl)cc21 | 5.17%
CCN(CC1=CCN(C)CC1)C(=O)CCOC | 5.09%
Cn1c(CO)cnc1SC(C(N)=O)c1ccccc1 (configuration not stated) | -48.8%
c1ccc(CN2CCCC3(CCN(Cc4cccs4)C3)C2)nc1 (configuration not stated) | -8.75%
CN(CCc1ccccn1)C(=O)c1cnn(-c2ccccc2F)c1N | -4.85%
O=C(c1cnns1)N1CCN(c2ccc(F)cc2Cl)CC1 | -145%
Cc1cc(C)n(CC2CCCN2C(=O)c2c(C)noc2C)n1 (configuration not stated) | -13.8%
CN(Cc1noc(C2CC2)n1)C1CCN(Cc2nnc(C3CC3)o2)C1 (configuration not stated) | -5.28%
O=c1[nH]c(CCN2CCN(CC(F)(F)F)CC2)nc2ccccc12 | 4.44%
NC(=O)CN1CCC(OCc2ccc(Cl)c(Cl)c2)CC1 | -0.497%
COCCN(C)C(=O)c1ccc(OC)cc1O | -3.19%
CN(C)c1ccc(CCNC(=O)C2CCC(=O)N(C3CCCC3)C2)cc1 (configuration not stated) | 20.8%
CN(Cc1csc2ccccc12)C(=O)NC1CCS(=O)(=O)C1 (configuration not stated) | -42.1%
